In ChEMBL document CHEMBL3120099, “Novel S1P(1) receptor agonists--part 2: from bicyclo[3.1.0]hexane-fused thiophenes to isobutyl substituted thiophenes” (J Med Chem, 2014):

system: Rattus norvegicus; assay: Lymphopenic activity in Wistar rat assessed as reduction in blood lymphocyte count at 10 mg/kg, po after 3 hrs; type: functional; set-up: scale not given: the % may be the effect or the level left
Outline: (§1)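 Normotensive male Wistar rats given 1–10 mg/kg by gavage in 5% DMSO/7.5% succinylated gelatin. Blood taken before and 3, 6 and 24 h after dosing, with later times for some compounds. Lymphocytes counted by hematology analyzer. % LC change calculated per animal relative to the predose value (=100%). Mean ± SEM.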

Row | Compound | Activity
1 | CCc1ccc(-c2nc(-c3cc(C)c(OC[C@@H](O)CNC(=O)CO)c(C)c3)no2)s1 | -73%

system: Rattus norvegicus; assay: Lymphopenic activity in Wistar rat assessed as reduction in blood lymphocyte count at 10 mg/kg, po after 24 hrs; type: functional; outline: as §1

Row | Compound | % change in blood lymphocyte count from predose
2 | CCc1ccc(-c2nc(-c3cc(C)c(OC[C@@H](O)CNC(=O)CO)c(C)c3)no2)s1 | 12%

system: Rattus norvegicus; assay: Lymphopenic activity in Wistar rat assessed as reduction in blood lymphocyte count at 10 mg/kg, po after 6 hrs; type: functional; set-up: scale not given: the % may be the effect or the level left; outline: as §1

Row | Compound | Activity
3 | CCc1ccc(-c2nc(-c3cc(C)c(OC[C@@H](O)CNC(=O)CO)c(C)c3)no2)s1 | -77%

target: Sphingosine 1-phosphate receptor 1 (Homo sapiens, UniProt P21453); assay: Agonist activity at human recombinant S1P1 receptor expressed in CHO cells assessed as membrane-bound 35S-GTPgammaS incubated 30 mins prior to substrate addition measured after 1 hr by topcount scintillation counting analysis; type: functional, cell-based
Sequence (P21453 whole entry): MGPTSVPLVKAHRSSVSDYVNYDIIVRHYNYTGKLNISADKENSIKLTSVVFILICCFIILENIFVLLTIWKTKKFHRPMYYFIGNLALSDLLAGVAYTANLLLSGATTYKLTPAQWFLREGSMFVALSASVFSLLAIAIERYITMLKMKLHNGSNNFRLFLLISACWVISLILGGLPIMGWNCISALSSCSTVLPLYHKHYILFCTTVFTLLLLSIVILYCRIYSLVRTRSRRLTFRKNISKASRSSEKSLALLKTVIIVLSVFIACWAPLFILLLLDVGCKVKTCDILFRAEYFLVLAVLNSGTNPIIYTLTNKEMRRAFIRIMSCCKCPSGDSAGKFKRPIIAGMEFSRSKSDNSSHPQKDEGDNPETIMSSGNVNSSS

Row | Compound | EC50
4 | Cc1cc(CCC(=O)c2sc(C)c3c2CCC(C)(C)C3)cc(C)c1OCCCO | 71 nM
5 | CCc1sc(C(=O)CCc2cc(C)c(OC[C@@H](O)CO)c(C)c2)c2c1CC1(CCCC1)CC2 | 0.4 nM
6 | CCc1cc(-c2noc(-c3sc(CC)c4c3CCC3(CC3)C4)n2)cc(C)c1OC[C@@H](O)CNC(=O)CO | 1.1 nM
7 | Cc1cc(CCC(=O)c2sc(C)c3c2CCC(C)(C)C3)cc(C)c1O | 21 nM

Further lines, results first:

Row | EC50 | Compound
8 | 2.6 nM | Cc1cc(CCC(=O)c2sc(C)c3c2CCC(C)(C)C3)cc(C)c1OC[C@@H](O)CO
9 | 4.8 nM | CCc1cc(CCC(=O)c2scc3c2CCC(C)(C)C3)cc(C)c1OC[C@@H](O)CNC(=O)CO
10 | 3.4 nM | Cc1cc(CCC(=O)c2sc(C)c3c2CCC(C)(C)C3)cc(C)c1OC[C@H](O)CO
11 | 1.3 nM | CCCc1sc(C(=O)CCc2cc(C)c(OC[C@@H](O)CNC(=O)CO)c(CC)c2)c2c1CC(C)(C)CC2
12 | 1.7 nM | CCc1cc(-c2noc(-c3scc4c3CCC(C)(C)C4)n2)cc(C)c1OCC(O)CNC(=O)CO (racemic)
13 | 14 nM | Cc1cc(CCC(=O)c2sc(C)c3c2CCC(C)(C)C3)cc(C)c1OCC(O)CNCCO (racemic)
14 | 7 nM | Cc1cc(CCC(=O)c2sc(C)c3c2CCC(C)(C)C3)cc(C)c1OCC(O)CN (racemic)

target: Sphingosine 1-phosphate receptor 3 (Homo sapiens, UniProt Q99500); assay: Agonist activity at human recombinant S1P3 receptor expressed in CHO cells assessed as membrane-bound 35S-GTPgammaS incubated 30 mins prior to substrate addition measured after 1 hr by topcount scintillation counting analysis; type: functional, cell-based
Sequence (Q99500 whole entry): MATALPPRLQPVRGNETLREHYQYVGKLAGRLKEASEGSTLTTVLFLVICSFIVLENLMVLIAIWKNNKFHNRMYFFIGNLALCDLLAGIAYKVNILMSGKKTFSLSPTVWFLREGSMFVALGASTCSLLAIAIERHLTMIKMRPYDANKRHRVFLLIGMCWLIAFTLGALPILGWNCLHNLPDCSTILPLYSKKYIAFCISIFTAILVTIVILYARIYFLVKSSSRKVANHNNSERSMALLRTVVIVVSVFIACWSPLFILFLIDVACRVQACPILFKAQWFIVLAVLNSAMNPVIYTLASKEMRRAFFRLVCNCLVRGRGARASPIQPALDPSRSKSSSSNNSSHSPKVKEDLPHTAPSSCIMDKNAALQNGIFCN

Row | Compound | EC50
15 | Cc1cc(CCC(=O)c2sc(C)c3c2CCC(C)(C)C3)cc(C)c1OCCCO | 4450 nM
16 | CCc1sc(C(=O)CCc2cc(C)c(OC[C@@H](O)CO)c(C)c2)c2c1CC1(CCCC1)CC2 | 62 nM
17 | CCc1cc(-c2noc(-c3sc(CC)c4c3CCC3(CC3)C4)n2)cc(C)c1OC[C@@H](O)CNC(=O)CO | 24 nM
18 | Cc1cc(CCC(=O)c2sc(C)c3c2CCC(C)(C)C3)cc(C)c1O | > 10000 nM

Second part, the compound after the results:

Row | EC50 | Compound
19 | 1400 nM | Cc1cc(CCC(=O)c2sc(C)c3c2CCC(C)(C)C3)cc(C)c1OC[C@@H](O)CO
20 | 5270 nM | CCc1cc(CCC(=O)c2scc3c2CCC(C)(C)C3)cc(C)c1OC[C@@H](O)CNC(=O)CO
21 | 1100 nM | Cc1cc(CCC(=O)c2sc(C)c3c2CCC(C)(C)C3)cc(C)c1OC[C@H](O)CO
22 | 25 nM | CCCc1sc(C(=O)CCc2cc(C)c(OC[C@@H](O)CNC(=O)CO)c(CC)c2)c2c1CC(C)(C)CC2
23 | 314 nM | CCc1cc(-c2noc(-c3scc4c3CCC(C)(C)C4)n2)cc(C)c1OCC(O)CNC(=O)CO (racemic)
24 | > 10000 nM | Cc1cc(CCC(=O)c2sc(C)c3c2CCC(C)(C)C3)cc(C)c1OCC(O)CNCCO (racemic)
25 | > 10000 nM | Cc1cc(CCC(=O)c2sc(C)c3c2CCC(C)(C)C3)cc(C)c1OCC(O)CN (racemic)

organism: Homo sapiens; assay: Selectivity ratio of EC50 for human recombinant S1P3 receptor to EC50 for human recombinant S1P1 receptor
Outline: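 GDP was 1 μM for S1P1 and 3 μM for S1P3. Compounds (up to 10 μM) were preincubated 30 min at rt, then incubated 1 h at rt. Bound label was counted after filtration. 10 μM S1P defined maximum. EC50s are geometric means of ≥3 independent duplicate runs.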

Row | Ratio EC50 | Compound
26 | 100 | Cc1cc(CCC(=O)c2sc(C)c3c2CCC(C)(C)C3)cc(C)c1OC[C@@H](O)CO
27 | 100 | CCc1cc(CCC(=O)c2scc3c2CCC(C)(C)C3)cc(C)c1OC[C@@H](O)CNC(=O)CO
28 | 100 | Cc1cc(CCC(=O)c2sc(C)c3c2CCC(C)(C)C3)cc(C)c1OC[C@H](O)CO
29 | 100 | CCc1cc(-c2noc(-c3scc4c3CCC(C)(C)C4)n2)cc(C)c1OCC(O)CNC(=O)CO (racemic)
